# Test results taken from ChEMBL document CHEMBL2176934 (J Med Chem, 2012).
# The source made the active and inactive calls. The calls are words filed in the database; no cut-off is given here.
# Key:
# Mus musculus = experiment: Antifibrosis activity in C57BL6/J mouse assessed as inhibition of LPA-stimulated histamine release at 100 mg/kg, po dosed 2 hrs prior to LPA-challenge by ELISA; type: functional, organism-based; set-up: dose 100 mg/kg
# Summary of the method: (§1)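 Male C57BL6/J mice, 7–9 weeks old, given compound orally 2 h before intravenous LPA 100 μg/mouse (in 0.1% fatty acid-free BSA). Killed 3 min after LPA; EDTA plasma histamine measured by ELISA and plasma drug levels by LC/MS. n = 5–8 mice, mean ± SEM; one-way ANOVA with Dunnett's test versus LPA vehicle control.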
# [1] = molecular target: T1, Lysophosphatidic acid receptor 3 (Homo sapiens, UniProt Q9UBY5); experiment: Antagonist activity at human recombinant LPA3 expressed in chem-1 cells assessed as inhibition of LPA-induced intracellular calcium mobilization incubated for 30 mins prior to LPA-challenge measured over 100 secs by FLIPR assay; type: functional, cell-based
# T1 sequence (Q9UBY5 whole entry): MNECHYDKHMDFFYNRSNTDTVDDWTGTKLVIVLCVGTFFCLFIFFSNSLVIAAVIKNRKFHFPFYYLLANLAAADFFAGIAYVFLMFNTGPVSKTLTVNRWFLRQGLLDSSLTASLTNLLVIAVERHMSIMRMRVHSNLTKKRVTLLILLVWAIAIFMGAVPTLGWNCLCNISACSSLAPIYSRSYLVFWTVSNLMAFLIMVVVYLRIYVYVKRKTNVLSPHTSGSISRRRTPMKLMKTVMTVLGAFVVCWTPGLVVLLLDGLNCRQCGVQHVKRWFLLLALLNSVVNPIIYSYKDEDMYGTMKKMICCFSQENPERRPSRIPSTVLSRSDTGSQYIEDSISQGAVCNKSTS
# Summary of the method: (§2)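 Calcium-optimized Chem-1 cells stably expressing human LPA1 or LPA3 (parental line with ionomycin as counterscreen), seeded 10,000/well the day before. Calcium-4 dye in HBSS/20 mM HEPES/2.5 mM probenecid loaded 30 min at 37 °C; compound added, 30 min at room temperature in the dark; LPA (18:1) 1 μM final. Peak fluorescence read over 100 s; IC50 from 10-concentration 4-parameter logistic fit, mean of at least three runs.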
# [2] = Inhibition of Cytochrome P450; type: ADME
# [3] = molecular target: T2, Lysophosphatidic acid receptor 1 (Homo sapiens, UniProt Q92633); experiment: Antagonist activity at human recombinant LPA1 expressed in chem-1 cells assessed as inhibition of LPA-induced intracellular calcium mobilization at 30 uM incubated for 30 mins prior to LPA-challenge measured over 100 secs by FLIPR assay; type: functional, cell-based; summary of the method: as §2
# T2 sequence (Q92633 whole entry): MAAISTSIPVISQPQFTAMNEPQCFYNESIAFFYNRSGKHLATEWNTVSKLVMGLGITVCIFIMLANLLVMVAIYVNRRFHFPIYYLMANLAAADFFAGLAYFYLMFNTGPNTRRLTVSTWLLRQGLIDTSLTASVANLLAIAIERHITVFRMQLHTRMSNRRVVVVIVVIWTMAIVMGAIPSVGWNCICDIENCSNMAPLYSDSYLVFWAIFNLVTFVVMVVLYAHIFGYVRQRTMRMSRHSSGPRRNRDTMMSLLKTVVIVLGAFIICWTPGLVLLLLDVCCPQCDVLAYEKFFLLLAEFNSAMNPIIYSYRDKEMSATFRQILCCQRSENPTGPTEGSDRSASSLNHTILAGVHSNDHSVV
# [4] = molecular target: Voltage-gated inwardly rectifying potassium channel KCNH2 (Homo sapiens, UniProt Q12809); experiment: Inhibition of human ERG
# Sequence of Voltage-gated inwardly rectifying potassium channel KCNH2 (Q12809 whole entry): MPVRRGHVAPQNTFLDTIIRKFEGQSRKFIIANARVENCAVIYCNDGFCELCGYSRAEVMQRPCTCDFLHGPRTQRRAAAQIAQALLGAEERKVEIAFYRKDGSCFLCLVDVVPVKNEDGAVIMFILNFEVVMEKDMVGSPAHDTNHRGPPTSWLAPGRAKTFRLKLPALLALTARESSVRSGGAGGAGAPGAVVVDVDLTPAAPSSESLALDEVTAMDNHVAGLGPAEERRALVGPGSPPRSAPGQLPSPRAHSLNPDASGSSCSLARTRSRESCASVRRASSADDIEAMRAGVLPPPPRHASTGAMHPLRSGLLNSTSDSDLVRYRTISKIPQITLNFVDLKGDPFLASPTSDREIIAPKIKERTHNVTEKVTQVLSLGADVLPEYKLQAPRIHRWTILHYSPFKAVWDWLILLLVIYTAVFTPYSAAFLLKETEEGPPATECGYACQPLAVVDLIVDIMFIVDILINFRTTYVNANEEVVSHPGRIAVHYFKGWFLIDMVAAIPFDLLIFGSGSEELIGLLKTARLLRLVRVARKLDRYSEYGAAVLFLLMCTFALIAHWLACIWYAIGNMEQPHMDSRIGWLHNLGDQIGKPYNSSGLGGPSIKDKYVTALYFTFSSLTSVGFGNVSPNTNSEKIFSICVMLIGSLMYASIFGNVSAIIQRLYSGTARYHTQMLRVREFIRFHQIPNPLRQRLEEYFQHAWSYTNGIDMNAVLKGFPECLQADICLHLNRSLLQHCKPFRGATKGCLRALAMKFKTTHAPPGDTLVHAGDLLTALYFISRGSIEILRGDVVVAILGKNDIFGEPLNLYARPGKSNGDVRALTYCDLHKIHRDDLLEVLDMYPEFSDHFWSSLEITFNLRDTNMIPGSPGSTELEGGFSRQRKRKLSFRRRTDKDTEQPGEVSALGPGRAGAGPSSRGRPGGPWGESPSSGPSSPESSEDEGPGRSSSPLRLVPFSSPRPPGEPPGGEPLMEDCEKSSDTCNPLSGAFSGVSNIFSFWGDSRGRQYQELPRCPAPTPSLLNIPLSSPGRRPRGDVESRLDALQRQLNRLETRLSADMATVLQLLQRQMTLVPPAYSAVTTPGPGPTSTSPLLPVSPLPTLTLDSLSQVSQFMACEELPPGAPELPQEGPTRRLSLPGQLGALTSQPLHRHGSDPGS
# [5] = molecular target: T3, Lysophosphatidic acid receptor 3 (Homo sapiens) (UniProt Q9UBY5); experiment: Antagonist activity at human recombinant LPA3 expressed in chem-1 cells assessed as inhibition of LPA-induced intracellular calcium mobilization at 30 uM incubated for 30 mins prior to LPA-challenge measured over 100 secs by FLIPR assay; type: functional, cell-based; summary of the method: as §2
# T3 sequence (whole entry): T1 sequence (Q9UBY5 whole entry)
# [6] = Inhibition of LPA-induced proliferation of HLF incubated for 1 hr prior to LPA-challenge measured after 48 hrs by BrdU incorporation assay; conditions: Homo sapiens
# [7] = molecular target: T2, Lysophosphatidic acid receptor 1; experiment: Antagonist activity at LPA1 in human lung fibroblasts assessed as inhibition of LPA-induced contraction after 18 hrs by 3D collagen gel contraction assay; type: functional
# Summary of the method: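 NHLFs (healthy nonsmoking donors, passages 5–9) at 2.5 × 10⁵ cells/well, mixed 1:4 with collagen lattice; gels polymerized 2 h at 37 °C, then basal medium with 0.1% FBS, 0.1% fatty acid-free BSA and vehicle or antagonist added. Gels detached, LPA (18:1) 15 μM added; after 18 h, contraction quantified by gel disc weight.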
# Plasma = experiment: Ratio of plasma concentration of AM095 to plasma concentration of compound in C57BL6/J mouse at 100 mg/kg, po dosed 2 hrs prior to LPA-challenge by LC/MS spectrometry; type: ADME, organism-based; set-up: dose 100 mg/kg, route oral; conditions: in vivo; summary of the method: as §1
# [8] = Inhibition of LPA-induced proliferation of HLF at 1 uM incubated for 1 hr prior to LPA-challenge measured after 48 hrs by BrdU incorporation assay; type: functional; conditions: Homo sapiens
# Summary of the method: (§3)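 NHLFs (passages 5–9) seeded on collagen I at 5 × 10³ cells/well overnight in complete medium, then starved 24 h in basal medium with 0.1% FBS and 0.1% fatty acid-free BSA. Stimulated with LPA (18:1) 15 μM in the presence of antagonist; proliferation read as BrdU incorporation with a commercial kit.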
# [9] = Inhibition of LPA-induced proliferation of HLF at 10 uM incubated for 1 hr prior to LPA-challenge measured after 48 hrs by BrdU incorporation assay; type: functional; conditions: Homo sapiens; summary of the method: as §3
Compound,inhibition (Mus musculus),IC50 [1],inhibition (INH) [2],inhibition [3],inhibition (INH) [4],IC50 [6],inhibition [7],other results
Cc1noc(-c2ccc(-c3ccc(CC(=O)O)cc3)cc2)c1NC(=O)O[C@H](C)c1ccccc1,Active,–,–,–,–,–,–,–
CC(OC(=O)Nc1c(-c2ccc(F)cc2)cnn1C)c1ccccc1Cl (racemic),–,> 30000 nM,Not Active,> 97%,Not Active,–,–,–
Cc1nnn(-c2ccc(-c3ccc(C4(C(=O)O)CC4)cc3)cc2)c1NC(=O)O[C@H](C)c1ccccc1,Active,–,Not Active,–,Not Active,4 nM,Dose-dependent effect,inhibition [5]: 20%; Ratio (Plasma): > 65
CC(OC(=O)Nc1c(-c2ccccc2)cnn1C)c1ccccc1Cl (racemic),–,> 30000 nM,Not Active,> 97%,Not Active,–,–,–
C[C@@H](OC(=O)Nc1c(-c2ccccc2F)cnn1C)c1ccccc1Cl,–,–,Not Active,> 97%,Not Active,810 nM,–,inhibition at 1 µM [8]: > 50%
Cc1csc2c(N[C@@H](C)CN3CCN(S(=O)(=O)c4ccc(Cl)c(Cl)c4)CC3)ncnc12,–,–,–,–,–,–,inactive,inhibition at 10 µM [9]: < 50%
